Data: ChEMBL document CHEMBL4007411, “Design, Synthesis, and Biological Evaluation of Coupled Bioactive Scaffolds as Potential Anticancer Agents for Dual Targeting of Dihydrofolate Reductase and Thioredoxin Reductase” (J Med Chem, 2017)
Active and inactive are the calls of the source. The rule behind the calls is not given here.

How the values were obtained:
[1] = target: T1, Dihydrofolate reductase (Homo sapiens, UniProt P00374); experiment: Inhibition of recombinant human DHFR assessed as reduction in conversion of DHF to THF measured every 30 secs for 6 mins by UV-Vis spectrophotometric method
T1 sequence (P00374 whole entry): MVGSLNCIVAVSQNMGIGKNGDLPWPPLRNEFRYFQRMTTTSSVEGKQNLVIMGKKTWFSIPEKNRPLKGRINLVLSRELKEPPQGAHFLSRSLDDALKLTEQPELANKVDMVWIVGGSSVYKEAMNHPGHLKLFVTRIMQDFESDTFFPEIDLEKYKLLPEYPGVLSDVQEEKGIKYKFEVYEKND

[2] = target: T2, Thioredoxin reductase 1, cytoplasmic (Rattus norvegicus, UniProt O89049); experiment: Inhibition of […] thioredoxin reductase after 30 mins by DTNB reduction assay
T2 sequence (O89049 whole entry): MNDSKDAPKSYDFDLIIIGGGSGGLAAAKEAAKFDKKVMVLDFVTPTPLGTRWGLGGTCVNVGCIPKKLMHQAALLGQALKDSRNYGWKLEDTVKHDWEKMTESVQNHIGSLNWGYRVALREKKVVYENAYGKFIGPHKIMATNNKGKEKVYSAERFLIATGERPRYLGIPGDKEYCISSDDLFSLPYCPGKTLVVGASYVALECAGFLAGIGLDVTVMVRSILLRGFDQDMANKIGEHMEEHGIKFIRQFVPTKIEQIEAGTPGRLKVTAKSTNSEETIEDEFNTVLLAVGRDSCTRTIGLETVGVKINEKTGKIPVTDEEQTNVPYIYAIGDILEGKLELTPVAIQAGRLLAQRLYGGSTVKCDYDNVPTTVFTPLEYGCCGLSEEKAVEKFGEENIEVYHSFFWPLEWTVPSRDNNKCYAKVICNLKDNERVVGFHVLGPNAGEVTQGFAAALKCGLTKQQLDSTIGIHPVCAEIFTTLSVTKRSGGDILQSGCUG
Outline: (§1)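 Rat liver TrxR at 2.1 units/ml preincubated with a range of test concentrations and 200 µM NADPH in 50 mM Tris-HCl, 1 mM EDTA, pH 7.5, at room temperature for 30 or 60 min. Equal volume of buffer with 5 mM DTNB and 200 µM NADPH then added. A412 followed over 2 min. Activity as % of vehicle Vmax; IC50 from log concentration plot.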

[3] = target: T2, Thioredoxin reductase 1, cytoplasmic; experiment: Inhibition of […] thioredoxin reductase after 60 mins by DTNB reduction assay; outline: as §1
[4] = tested on: HCT-116; experiment: Antiproliferative activity against human HCT116 cells after 72 hrs by MTT assay; format: functional; details: for GI50 / CC50: HCT-116, 72 h; for CC50: read-out: LC50 (the source's name)
Outline: (§2)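 Cells kept in RPMI 1640 with 10% FBS, penicillin and streptomycin at 37°C and 5% CO2. Seeded at 1.0 x 10^4/well and left to adhere overnight. Serial dilutions made in medium from DMSO stocks. MTT at 400 µg/ml final for 4 h, read at T0 and after 72 h. Formazan dissolved in DMSO:glycine pH 10.5, A550. GI50 and LC50 interpolated from absorbance versus log concentration.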

[5] = tested on: MCF7; experiment: Antiproliferative activity against human MCF7 cells after 72 hrs by MTT assay; format: functional; details: for GI50 / LC50 (concentration killing 50% of cells present at T0): MCF7, 72 h; outline: as §2
[6] = target: T3, Dihydrofolate reductase (Homo sapiens) (UniProt P00374); experiment: Inhibition of DHFR in human HCT116 cell lysate assessed as reduction in conversion of DHF to THF after 16 hrs
T3 sequence (whole entry): T1 sequence (P00374 whole entry)
Outline: (§3)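 HCT116 cells treated 16 h at 0.001 to 1 µM or 40 to 70 µM, then lysed. 400 µg lysate protein in PBS with 50 µM DHF and 200 µM NADPH, with matching controls containing 1 µM methotrexate. A340 decrease followed over 15 min at room temperature. MTX-sensitive rate given as % of DMSO-treated cells. Mean of three independent experiments.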

[7] = target: T3, Dihydrofolate reductase (Homo sapiens); experiment: Inhibition of DHFR in human HCT116 cell lysate assessed as reduction in conversion of DHF to THF at 40 to 70 uM after 16 hrs; outline: as §3
[8] = target: T4, Thioredoxin reductase 1, cytoplasmic (Homo sapiens) (UniProt Q16881); experiment: Inhibition of thioredoxin reductase in human HCT116 cell lysate using thioredoxin as substrate after 16 hrs by end point insulin assay method
T4 sequence (whole entry): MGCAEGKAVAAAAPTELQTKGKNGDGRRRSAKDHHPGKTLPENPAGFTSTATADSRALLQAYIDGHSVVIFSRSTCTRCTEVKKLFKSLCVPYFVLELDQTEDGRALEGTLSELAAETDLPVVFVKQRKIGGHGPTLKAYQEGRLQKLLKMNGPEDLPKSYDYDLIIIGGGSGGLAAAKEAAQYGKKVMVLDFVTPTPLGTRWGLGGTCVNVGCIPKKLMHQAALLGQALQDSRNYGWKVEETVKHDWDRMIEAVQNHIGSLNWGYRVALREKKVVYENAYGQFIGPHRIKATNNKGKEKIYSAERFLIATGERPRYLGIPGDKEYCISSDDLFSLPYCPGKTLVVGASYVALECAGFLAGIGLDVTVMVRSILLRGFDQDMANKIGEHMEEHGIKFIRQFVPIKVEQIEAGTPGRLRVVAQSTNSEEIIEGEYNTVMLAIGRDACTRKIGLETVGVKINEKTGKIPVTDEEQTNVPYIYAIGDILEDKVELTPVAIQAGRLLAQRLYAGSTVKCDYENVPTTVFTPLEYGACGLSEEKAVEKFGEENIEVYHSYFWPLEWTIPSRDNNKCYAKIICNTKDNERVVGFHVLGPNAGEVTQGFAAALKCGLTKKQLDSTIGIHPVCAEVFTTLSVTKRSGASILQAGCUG
Outline: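 HCT116 cells treated 16 h at 0.001 to 1 µM or 40 to 70 µM, then lysed. Stopped with 1 mM DTNB and 240 µM NADPH in 6 M guanidine HCl and Tris pH 8.0, read at A412. Given as % of DMSO-treated cells. Mean of three experiments.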

[9] = target: T4, Thioredoxin reductase 1, cytoplasmic (Homo sapiens); experiment: Inhibition of thioredoxin reductase in human HCT116 cell lysate using thioredoxin as substrate at 0.001 to 1 uM after 16 hrs by end point insulin assay method

CC1(C)N=C(N)N=C(N)N1OCCCOc1cccc(C(=O)/C=C/c2ccccc2)c1
IC50 [1]: 0.009 µM
IC50 ([2]; read-out: IC50): 10.8 µM
IC50 ([3]; read-out: IC50): 8.2 µM
GI50 [4]: 0.011 µM
CC50 [4]: 42.7 µM
GI50 [5]: 0.076 µM
LC50 (concentration killing 50% of cells present at T0) [5]: 20.2 µM
inhibition [6]: Dose-dependent effect
inhibition [7]: Active
inhibition [8]: Dose-dependent effect
inhibition [9]: inactive

CC1(C)N=C(N)N=C(N)N1OCCCOc1cccc(C(=O)CCc2ccccc2)c1
IC50 [1]: 0.0039 µM
GI50 [4]: 0.01 µM
CC50 [4]: 34.2 µM
GI50 [5]: 0.036 µM
LC50 (concentration killing 50% of cells present at T0) [5]: 25.9 µM

CN(Cc1cnc2nc(N)nc(N)c2n1)c1ccc(C(=O)N[C@@H](CCC(=O)O)C(=O)O)cc1 [METHOTREXATE]
GI50 [4]: 0.015 µM
CC50 [4]: > 100 µM
GI50 [5]: 0.024 µM

CC1(C)N=C(N)N=C(N)N1OCCOc1cccc(/C=C/C(=O)c2ccccc2)c1
IC50 [1]: 0.0592 µM
IC50 ([2]; read-out: IC50): 5.7 µM
IC50 ([3]; read-out: IC50): 4 µM
GI50 [4]: 0.145 µM
CC50 [4]: 52.2 µM
GI50 [5]: 0.623 µM
LC50 (concentration killing 50% of cells present at T0) [5]: 38.8 µM

CC1(C)N=C(N)N=C(N)N1OCCCOc1ccc(C(=O)/C=C/c2ccccc2)cc1
IC50 [1]: 0.0092 µM
IC50 ([2]; read-out: IC50): 49 µM
IC50 ([3]; read-out: IC50): 32.4 µM
GI50 [4]: 0.016 µM
CC50 [4]: 55.2 µM
GI50 [5]: 0.085 µM
LC50 (concentration killing 50% of cells present at T0) [5]: 34 µM

CC1(C)N=C(N)N=C(N)N1OCCOc1ccc(/C=C/C(=O)c2ccccc2)cc1
IC50 [1]: 0.0534 µM
IC50 ([2]; read-out: IC50): 29.8 µM
IC50 ([3]; read-out: IC50): 21.1 µM
GI50 [4]: 0.706 µM
CC50 [4]: 81.9 µM
GI50 [5]: 0.512 µM
LC50 (concentration killing 50% of cells present at T0) [5]: 47.7 µM

CC1(C)N=C(N)N=C(N)N1OCCCCOc1cccc(C(=O)/C=C/c2ccccc2)c1
IC50 [1]: 0.0042 µM
IC50 ([2]; read-out: IC50): 11.2 µM
IC50 ([3]; read-out: IC50): 6.7 µM
GI50 [4]: 0.051 µM
CC50 [4]: 30.3 µM
GI50 [5]: 0.122 µM
LC50 (concentration killing 50% of cells present at T0) [5]: 11.3 µM
inhibition [6]: Dose-dependent effect
inhibition [7]: Active
inhibition [8]: Dose-dependent effect
inhibition [9]: inactive

NC1=NC2(CCCC2)N(OCCOc2cccc(C(=O)/C=C/c3ccccc3)c2)C(N)=N1
IC50 [1]: 0.0131 µM
IC50 ([2]; read-out: IC50): 8 µM
IC50 ([3]; read-out: IC50): 4.6 µM
GI50 [4]: 0.26 µM
CC50 [4]: 24.1 µM
GI50 [5]: 0.77 µM
LC50 (concentration killing 50% of cells present at T0) [5]: 16.1 µM

CC1(C)N=C(N)N=C(N)N1OCCCCOc1ccc(C(=O)/C=C/c2ccccc2)cc1
IC50 [1]: 0.0034 µM
IC50 ([2]; read-out: IC50): 44.5 µM
IC50 ([3]; read-out: IC50): 27 µM
GI50 [4]: 0.039 µM
CC50 [4]: 24 µM
GI50 [5]: 0.087 µM
LC50 (concentration killing 50% of cells present at T0) [5]: 14.2 µM

O=C(Cc1ccccc1)Cc1ccccc1
IC50 [2]: Not Active
IC50 [3]: Not Active
growth inhibition (GI) [4]: inactive
growth inhibition (GI) [5]: inactive

CC1(C)N=C(N)N=C(N)N1OCCCOc1ccc(/C=C/C(=O)c2ccccc2)cc1
IC50 [1]: 0.0064 µM
IC50 ([2]; read-out: IC50): 35.9 µM
IC50 ([3]; read-out: IC50): 25.7 µM
GI50 [4]: 0.035 µM
CC50 [4]: 39 µM
GI50 [5]: 0.062 µM
LC50 (concentration killing 50% of cells present at T0) [5]: 35.3 µM

CC1(C)N=C(N)N=C(N)N1OCCOc1cccc(C(=O)/C=C/c2ccccc2)c1
IC50 [1]: 0.0356 µM
IC50 ([2]; read-out: IC50): 10.8 µM
IC50 ([3]; read-out: IC50): 6.9 µM
GI50 [4]: 0.17 µM
CC50 [4]: 49.9 µM
GI50 [5]: 0.719 µM
LC50 (concentration killing 50% of cells present at T0) [5]: 40.7 µM

CC1(C)N=C(N)N=C(N)N1OCCCOc1cccc(/C=C/C(=O)c2ccccc2)c1
IC50 [1]: 0.0032 µM
IC50 ([2]; read-out: IC50): 4.1 µM
IC50 ([3]; read-out: IC50): 2.8 µM
GI50 [4]: 0.011 µM
CC50 [4]: 48.2 µM
GI50 [5]: 0.013 µM
LC50 (concentration killing 50% of cells present at T0) [5]: 29.8 µM

CC1(C)N=C(N)N=C(N)N1OCCCCOc1cccc(/C=C/C(=O)c2ccccc2)c1
IC50 [1]: 0.0048 µM
IC50 ([2]; read-out: IC50): 6 µM
IC50 ([3]; read-out: IC50): 3.8 µM
GI50 [4]: 0.034 µM
CC50 [4]: 34.7 µM
GI50 [5]: 0.086 µM
LC50 (concentration killing 50% of cells present at T0) [5]: 15.5 µM

CC1(C)N=C(N)N=C(N)N1OCCCCOc1ccc(/C=C/C(=O)c2ccccc2)cc1
IC50 [1]: 0.004 µM
IC50 ([2]; read-out: IC50): 31.6 µM
IC50 ([3]; read-out: IC50): 21.1 µM
GI50 [4]: 0.026 µM
CC50 [4]: 42.9 µM
GI50 [5]: 0.141 µM
LC50 (concentration killing 50% of cells present at T0) [5]: 14.8 µM

CC1(C)N=C(N)N=C(N)N1OCCOc1ccc(C(=O)/C=C/c2ccccc2)cc1
IC50 [1]: 0.0141 µM
IC50 ([2]; read-out: IC50): 43.3 µM
IC50 ([3]; read-out: IC50): 20.4 µM
GI50 [4]: 0.572 µM
CC50 [4]: 50.1 µM
GI50 [5]: 0.584 µM
LC50 (concentration killing 50% of cells present at T0) [5]: 40.1 µM
